Measured values as given in ChEMBL document CHEMBL5724801, “EUbOPEN Chemogenomics Library - Multiplex” (2024).
Several values for one entry are separate records, joined by “and”; a condition that tells them apart may be missing. Identical values can stand only once.

Tested on: Fibroblast
Assay: Multiplex assay against human fibroblast
Format: toxicity, cell-based
Procedure, shortened: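 At seeding, live cells were stained with Hoechst33342, BioTracker Green Microtubule Cytoskeleton Dye, MitoTracker Red and Annexin V Alexa Fluor 680. After compound addition they were imaged on a CQ1 microscope at 37°C and 5% CO2, and CellPathfinder machine-learning gating sorted them into Hoechst high-intensity objects or normal cells, with normal cells further split into healthy, pyknosed or fragmented nuclei and pyknosed cells into mitotic or apoptotic. Tubulin, mitochondrial-mass and membrane-permeability phenotypes are given as per cents of cells with healthy nuclei.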

[1] = 12 h, 1 µM, compound concentration 1 uM
[2] = 12 h, 10 µM, compound concentration 10 uM
[3] = 24 h, 1 µM, compound concentration 1 uM
[4] = 24 h, 10 µM, compound concentration 10 uM
[5] = 48 h, 1 µM, compound concentration 1 uM
[6] = 48 h, 10 µM, compound concentration 10 uM

## Cc1ccccc1C(=O)Nc1ccc(C(=O)N2CCCC(N(C)C)c3ccccc32)cc1.Cl (stereo not given)
[1]
  Population Apoptotic (%): 52% and 36%
  Population Fragmented Nuclei (%): 16% and 22%
  Population Healthy Nuclei (%): 71% and 55%
  Population Hoechst High Intensity Objects (%): 0% and 1%
  Population Membrane Permeable-Phenotype (%): 0% and 10%
  Population Mitochondria Different-Phenotype (%): 5% and 3%
  Population Mitotic Cells (%): 47% and 63%
  Population Normal (%): 100% and 98%
  Population Pyknosed Nuclei (%): 12% and 21%
  Population Tubulin-Different-Phenotype (%): 31% and 45%
  Total Cell Count: 167 and 155
[2]
  Population Apoptotic (%): 58% and 45%
  Population Fragmented Nuclei (%): 26% and 29%
  Population Healthy Nuclei (%): 50% and 47%
  Population Hoechst High Intensity Objects (%): 1% and 4%
  Population Membrane Permeable-Phenotype (%): 1% and 4%
  Population Mitochondria Different-Phenotype (%): 12%
  Population Mitotic Cells (%): 41% and 54%
  Population Normal (%): 98% and 95%
  Population Pyknosed Nuclei (%): 22% and 23%
  Population Tubulin-Different-Phenotype (%): 70% and 61%
  Total Cell Count: 108 and 109
[3]
  Population Apoptotic (%): 38% and 43%
  Population Fragmented Nuclei (%): 15% and 28%
  Population Healthy Nuclei (%): 76% and 49%
  Population Hoechst High Intensity Objects (%): 1% and 5%
  Population Membrane Permeable-Phenotype (%): 0% and 8%
  Population Mitochondria Different-Phenotype (%): 8% and 2%
  Population Mitotic Cells (%): 61% and 56%
  Population Normal (%): 98% and 94%
  Population Pyknosed Nuclei (%): 8% and 21%
  Population Tubulin-Different-Phenotype (%): 30% and 50%
  Total Cell Count: 160 and 157
[4]
  Population Apoptotic (%): 58% and 57%
  Population Fragmented Nuclei (%): 30% and 37%
  Population Healthy Nuclei (%): 58% and 42%
  Population Hoechst High Intensity Objects (%): 1% and 4%
  Population Membrane Permeable-Phenotype (%): 0% and 9%
  Population Mitochondria Different-Phenotype (%): 12% and 11%
  Population Mitotic Cells (%): 41% and 42%
  Population Normal (%): 98% and 95%
  Population Pyknosed Nuclei (%): 11% and 20%
  Population Tubulin-Different-Phenotype (%): 68% and 72%
  Total Cell Count: 111 and 107
[5]
  Population Apoptotic (%): 33% and 53%
  Population Fragmented Nuclei (%): 13% and 32%
  Population Healthy Nuclei (%): 79% and 50%
  Population Hoechst High Intensity Objects (%): 3%
  Population Membrane Permeable-Phenotype (%): 0% and 8%
  Population Mitochondria Different-Phenotype (%): 4% and 5%
  Population Mitotic Cells (%): 66% and 46%
  Population Normal (%): 96%
  Population Pyknosed Nuclei (%): 7% and 17%
  Population Tubulin-Different-Phenotype (%): 28% and 54%
  Total Cell Count: 158 and 155
[6]
  Population Apoptotic (%): 91% and 73%
  Population Fragmented Nuclei (%): 24% and 43%
  Population Healthy Nuclei (%): 60% and 43%
  Population Hoechst High Intensity Objects (%): 7% and 3%
  Population Membrane Permeable-Phenotype (%): 0% and 8%
  Population Mitochondria Different-Phenotype (%): 12% and 14%
  Population Normal (%): 92% and 96%
  Population Pyknosed Nuclei (%): 14% and 13%
  Population Tubulin-Different-Phenotype (%): 51% and 70%
  Total Cell Count: 88 and 113

## CN1CC[C@@]23CCCC[C@@H]2[C@@H]1Cc1ccc(O)cc13.O=C(O)C(O)C(O)C(=O)O
[1]
  Population Apoptotic (%): 6.98% and 13.16%
  Population Fragmented Nuclei (%): 5.26% and 4.9%
  Population Healthy Nuclei (%): 69.59% and 79.59%
  Population Hoechst High Intensity Objects (%): 0%
  Population Membrane Permeable-Phenotype (%): 1.68% and 2.05%
  Population Mitochondria Different-Phenotype (%): 8.4% and 8.21%
  Population Mitotic Cells (%): 93.02% and 86.84%
  Population Normal (%): 100%
  Population Pyknosed Nuclei (%): 25.15% and 15.51%
  Population Tubulin-Different-Phenotype (%): 15.97% and 20.51%
  Total Cell Count: 171 and 245
[2]
  Population Apoptotic (%): 8.2% and 12.82%
  Population Fragmented Nuclei (%): 8.77% and 7.24%
  Population Healthy Nuclei (%): 64.47% and 79.31%
  Population Hoechst High Intensity Objects (%): 0%
  Population Membrane Permeable-Phenotype (%): 2.72% and 2.17%
  Population Mitochondria Different-Phenotype (%): 6.12% and 5.65%
  Population Mitotic Cells (%): 91.8% and 87.18%
  Population Normal (%): 100%
  Population Pyknosed Nuclei (%): 26.75% and 13.45%
  Population Tubulin-Different-Phenotype (%): 14.29% and 18.26%
  Total Cell Count: 228 and 290
[3]
  Population Apoptotic (%): 13.16% and 10.71%
  Population Fragmented Nuclei (%): 6.63% and 3.19%
  Population Healthy Nuclei (%): 72.38% and 85.66%
  Population Hoechst High Intensity Objects (%): 0%
  Population Membrane Permeable-Phenotype (%): 0% and 2.79%
  Population Mitochondria Different-Phenotype (%): 9.92% and 5.12%
  Population Mitotic Cells (%): 86.84% and 89.29%
  Population Normal (%): 100%
  Population Pyknosed Nuclei (%): 20.99% and 11.16%
  Population Tubulin-Different-Phenotype (%): 17.56% and 14.88%
  Total Cell Count: 181 and 251
[4]
  Population Apoptotic (%): 17.74% and 18.92%
  Population Fragmented Nuclei (%): 9.16% and 7.39%
  Population Healthy Nuclei (%): 68.13% and 79.58%
  Population Hoechst High Intensity Objects (%): 0%
  Population Membrane Permeable-Phenotype (%): 2.15% and 2.21%
  Population Mitochondria Different-Phenotype (%): 5.38% and 4.42%
  Population Mitotic Cells (%): 82.26% and 81.08%
  Population Normal (%): 100%
  Population Pyknosed Nuclei (%): 22.71% and 13.03%
  Population Tubulin-Different-Phenotype (%): 19.89% and 17.7%
  Total Cell Count: 273 and 284
[5]
  Population Apoptotic (%): 30.77% and 40%
  Population Fragmented Nuclei (%): 9.57% and 5.1%
  Population Healthy Nuclei (%): 84.21% and 89.02%
  Population Hoechst High Intensity Objects (%): 0%
  Population Membrane Permeable-Phenotype (%): 0.57% and 3.52%
  Population Mitotic Cells (%): 69.23% and 60%
  Population Normal (%): 100%
  Population Pyknosed Nuclei (%): 6.22% and 5.88%
  Population Tubulin-Different-Phenotype (%): 6.82% and 14.54%
  Total Cell Count: 209 and 255
[6]
  Population Apoptotic (%): 15.38% and 35.29%
  Population Fragmented Nuclei (%): 6.34% and 8.95%
  Population Healthy Nuclei (%): 88.81% and 85.62%
  Population Hoechst High Intensity Objects (%): 0%
  Population Membrane Permeable-Phenotype (%): 0.84% and 4.1%
  Population Mitochondria Different-Phenotype (%): 6.72% and 1.87%
  Population Mitotic Cells (%): 84.62% and 64.71%
  Population Normal (%): 100%
  Population Pyknosed Nuclei (%): 4.85% and 5.43%
  Population Tubulin-Different-Phenotype (%): 7.56% and 19.4%
  Total Cell Count: 268 and 313
